Columns and labels:
U937 [1] = experiment: Hoechst 33342 nuclear morphological analysis of apoptosis; assay type: cell-based; settings: Homo sapiens, U-937, 24 h, read-out: AP50 (50% induction of apoptosis), Hoechst 33342 staining (Hoe)
Summary of the method: (§1)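 Seeded at 0.5 x 10⁶ cells/well in 12-well plates and treated 24 h. Cells were pelleted (400 g, 5 min, 4 °C), washed in PBS, fixed in 4% paraformaldehyde, cytospun, air-dried, then stained with 10 μg/ml Hoechst 33342 for 10 min in the dark. Fluorescence microscopy: 200 cells counted, scored by condensed/intense nuclei, shrinkage, blebbing and apoptotic bodies. % apoptotic nuclei calculated. AP50 = concentration giving 50% apoptotic cells.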

non-tumor cells (CD34+) = experiment: NucView caspase 3 activity assay by flow cytometry; assay type: cell-based; settings: 24 h; for EC50: read-out: AP50 (50% induction of apoptosis), Caspase 3 activity assay (C3); for The lowest dose of polyphenols at which there was a significant induction of apoptosis compared to the vehicle control: CD34+ non-tumour control cells, caspase 3 activity, p<0.05
THP-1 [2] = experiment: NucView caspase 3 activity assay by flow cytometry; assay type: cell-based, human; settings: for EC50: Homo sapiens, THP-1, 24 h, read-out: AP50 (50% induction of apoptosis), Caspase 3 activity assay (C3); for The lowest dose of polyphenols at which there was a significant induction of apoptosis compared to the vehicle control: THP-1, caspase 3 activity, 24 h, p<0.05
Summary of the method: (§2)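 Seeded at 0.5 x 10⁶ cells/well and treated 24 h, with series of 0–50 or 0–250 µM depending on compound. Normalized to vehicle (0% apoptosis). Mean ± STD, three independent experiments in triplicate. One-way ANOVA/Tukey, p<0.05. AP50 = concentration giving 50% apoptotic cells.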

[3] = test system: non-tumor cord blood (CD34+) cells; experiment: CellTiter-Glo luminescent cell viability assay; assay type: cell-based; settings: 24 h; for IC50: read-out: IC50 (50% inhibition of cellular proliferation), CD34+ non-tumour control cells, 24 h treatment; for The lowest dose of polyphenols at which there was a significant inhibition of cell proliferation compared to the vehicle control: CD34+ non-tumour control cells, doses 0, 2, 10, 50, 250, 500 µM, p<0.05
Summary of the method: (§3)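 Cells grown in RPMI 1640 with 10% FBS, 1.5 mM L-glutamine and penicillin/streptomycin at 37 °C, 5% CO2. Seeded at 2.5 x 10³ cells/well and exposed 24 h to ethanol-dissolved test compound (0, 2, 10, 50, 250, 500 µM) with 0.1% ethanol vehicle. ATP luminescence normalized to vehicle (100%). IC50 taken from linear regression. Lowest significant dose set by one-way ANOVA/Tukey, p<0.05. Triplicates, three independent experiments.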

KG1a [4] = experiment: CellTiter-Glo luminescent cell viability assay; assay type: cell-based, human; settings: 24 h; for IC50: Homo sapiens, KG-1a, read-out: IC50 (50% inhibition of cellular proliferation); for The lowest dose of polyphenols at which there was a significant inhibition of cell proliferation compared to the vehicle control: KG1a, doses 0, 2, 10, 50, 250, 500 µM, p<0.05
Summary of the method: as §3

MOLT-3 [5] = experiment: NucView caspase 3 activity assay by flow cytometry; assay type: cell-based, human; settings: for EC50: Homo sapiens, MOLT-3, 24 h, read-out: AP50 (50% induction of apoptosis), Caspase 3 activity assay (C3); for The lowest dose of polyphenols at which there was a significant induction of apoptosis compared to the vehicle control: MOLT-3, caspase 3 activity, 24 h, p<0.05
Summary of the method: as §2

MOLT-3 [6] = experiment: Hoechst 33342 nuclear morphological analysis of apoptosis; assay type: cell-based; settings: Homo sapiens, MOLT-3, 24 h, read-out: AP50 (50% induction of apoptosis), Hoechst 33342 staining (Hoe)
Summary of the method: as §1

K562 [7] = experiment: as above; assay type: cell-based; settings: Homo sapiens, K562, 24 h, read-out: AP50 (50% induction of apoptosis), Hoechst 33342 staining (Hoe)
Summary of the method: as §1

K562 [8] = experiment: NucView caspase 3 activity assay by flow cytometry; assay type: cell-based, human; settings: for EC50: Homo sapiens, K562, 24 h, read-out: AP50 (50% induction of apoptosis), Caspase 3 activity assay (C3); for The lowest dose of polyphenols at which there was a significant induction of apoptosis compared to the vehicle control: K562, caspase 3 activity, 24 h, p<0.05
Summary of the method: as §2

[9] = test system: non-tumor progenitor cells (CD34+); experiment: Cell cycle analysis, propidium iodide flow cytometry; assay type: cell-based; settings: 24 h, within the IC50 ranges used to treat the leukemic cell lines
K562 [10] = experiment: CellTiter-Glo luminescent cell viability assay; assay type: cell-based, human; settings: K562, 24 h, doses 0, 2, 10, 50, 250, 500 µM, p<0.05
Summary of the method: as §3

JURKAT [11] = experiment: Hoechst 33342 nuclear morphological analysis of apoptosis; assay type: cell-based; settings: Homo sapiens, 24 h, read-out: AP50 (50% induction of apoptosis), Hoechst 33342 staining (Hoe)
Summary of the method: as §1

THP-1 [12] = experiment: CellTiter-Glo luminescent cell viability assay; assay type: cell-based, human; settings: THP-1, 24 h, doses 0, 2, 10, 50, 250, 500 µM, p<0.05
Summary of the method: as §3

MOLT-3 [13] = experiment: CellTiter-Glo luminescent cell viability assay; assay type: cell-based, human; settings: MOLT-3, 24 h, doses 0, 2, 10, 50, 250, 500 µM, p<0.05
Summary of the method: as §3

JURKAT [14] = experiment: Cell cycle analysis, propidium iodide flow cytometry; assay type: cell-based, human; settings: IC50 dose, 24 h, p<0.05
Summary of the method: (§4)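 Seeded at 0.5 x 10^6 cells per well in 12-well plates and treated 24 h at the IC50 concentration of each test compound from CellTiter-Glo. Cells were pelleted (400 g, 5 min), PBS-washed and fixed in 80% ethanol overnight at -20 °C. Staining used 50 µg/mL PI plus RNase overnight at 4 °C.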

HL60 [15] = experiment: as above; assay type: cell-based, human; settings: HL60, IC50 dose, 24 h; vehicle control S = 33.6%
Summary of the method: as §4

HL60 [16] = experiment: CellTiter-Glo luminescent cell viability assay; assay type: cell-based, human; settings: HL60, 24 h, doses 0, 2, 10, 50, 250, 500 µM, p<0.05
Summary of the method: as §3

KG1a [17] = experiment: Cell cycle analysis, propidium iodide flow cytometry; assay type: cell-based, human; settings: IC50 dose, 24 h
Summary of the method: as §4

U937 [18] = experiment: CellTiter-Glo luminescent cell viability assay; assay type: cell-based, human; settings: U937, 24 h, doses 0, 2, 10, 50, 250, 500 µM, p<0.05
Summary of the method: as §3

JURKAT [19] = experiment: NucView caspase 3 activity assay by flow cytometry; assay type: cell-based, human; settings: 24 h; for EC50: Homo sapiens, Jurkat, read-out: AP50 (50% induction of apoptosis), Caspase 3 activity assay (C3); for The lowest dose of polyphenols at which there was a significant induction of apoptosis compared to the vehicle control: JURKAT, caspase 3 activity, p<0.05
Summary of the method: as §2

K562 [20] = experiment: Cell cycle analysis, propidium iodide flow cytometry; assay type: cell-based, human; settings: K562, IC50 dose, 24 h
Summary of the method: as §4

THP-1 [21] = experiment: Hoechst 33342 nuclear morphological analysis of apoptosis; assay type: cell-based; settings: Homo sapiens, THP-1, 24 h, read-out: AP50 (50% induction of apoptosis), Hoechst 33342 staining (Hoe)
Summary of the method: as §1

HL60 [22] = experiment: as above; assay type: cell-based; settings: Homo sapiens, HL-60, 24 h, read-out: AP50 (50% induction of apoptosis), Hoechst 33342 staining (Hoe)
Summary of the method: as §1

U937 [23] = experiment: Cell cycle analysis, propidium iodide flow cytometry; assay type: cell-based, human; settings: U937, IC50 dose, 24 h; vehicle control G0/G1 = 44.03%
Summary of the method: as §4

Row | Compound | EC50 (U937 [1]) | EC50 (non-tumor cells (CD34+)) | The lowest dose of polyphenols at which there was a significant induction of apoptosis compared to the vehicle control (non-tumor cells (CD34+)) | EC50 (THP-1 [2]) | The lowest dose of polyphenols at which there was a significant induction of apoptosis compared to the vehicle control (THP-1 [2]) | IC50 [3] | The lowest dose of polyphenols at which there was a significant inhibition of cell proliferation compared to the vehicle control [3] | IC50 (KG1a [4]) | The lowest dose of polyphenols at which there was a significant inhibition of cell proliferation compared to the vehicle control (KG1a [4]) | EC50 (MOLT-3 [5]) | The lowest dose of polyphenols at which there was a significant induction of apoptosis compared to the vehicle control (MOLT-3 [5]) | EC50 (MOLT-3 [6]) | EC50 (K562 [7]) | EC50 (K562 [8]) | The lowest dose of polyphenols at which there was a significant induction of apoptosis compared to the vehicle control (K562 [8]) | Cell cycle arrest in non-tumour control cells [9] | The lowest dose of polyphenols at which there was a significant inhibition of cell proliferation compared to the vehicle control (K562 [10]) | EC50 (JURKAT [11]) | The lowest dose of polyphenols at which there was a significant inhibition of cell proliferation compared to the vehicle control (THP-1 [12]) | The lowest dose of polyphenols at which there was a significant inhibition of cell proliferation compared to the vehicle control (MOLT-3 [13]) | also measured
1 | O=c1cc(-c2ccccc2)oc2cc(O)cc(O)c12 [Chrysin] | 32 µM | > 250 µM | 250 µM | > 250 µM | 250 µM | > 500 µM | 500 µM | 335 µM | 250 µM | 140 µM | 50 µM | 38 µM | > 500 µM | > 250 µM | 250 µM | No Arrest <250µM | 250 µM | 30 µM | 250 µM | 50 µM | Phase of cell cycle accumulation (JURKAT [14]): G0/G1 phase; Percentage of cells in S phase of cell cycle (significant accumulation) (HL60 [15]): S =45.5%; The lowest dose of polyphenols at which there was a significant inhibition of cell proliferation compared to the vehicle control (HL60 [16]): 50 µM; Percentage of cells in G0/G1 phase of cell cycle (significant accumulation) (KG1a [17]; vehicle control G0/G1 = 44.6%): G0/G1 =50%; The lowest dose of polyphenols at which there was a significant inhibition of cell proliferation compared to the vehicle control (U937 [18]): 50 µM; EC50 (JURKAT [19]): 40 µM; The lowest dose of polyphenols at which there was a significant induction of apoptosis compared to the vehicle control (JURKAT [19]): 50 µM; Percentage of cells in G0/G1 phase of cell cycle (significant accumulation) (K562 [20]; vehicle control G0/G1 = 53.7%): G0/G1 =59%; EC50 (THP-1 [21]): > 500 µM; EC50 (HL60 [22]): 75 µM; Percentage of cells in G0/G1 phase of cell cycle (significant accumulation) (U937 [23]): G0/G1 =70%
2 | C(=C\c1ccccc1)/c1ccccc1 [Trans-Stilbene, Trans-stilbene] | 225 µM | > 500 µM | 250 µM | > 500 µM | 250 µM | 500 µM | 250 µM | 250 µM | 50 µM | 350 µM | 50 µM | 400 µM | 460 µM | > 500 µM | 50 µM | No Arrest ≤500µM | 50 µM | 310 µM | 250 µM | 50 µM | Phase of cell cycle accumulation (JURKAT [14]): S-phase; Percentage of cells in S phase of cell cycle (significant accumulation) (HL60 [15]): S =41.9%; The lowest dose of polyphenols at which there was a significant inhibition of cell proliferation compared to the vehicle control (HL60 [16]): 50 µM; Percentage of cells in G2/M phase of cell cycle (significant accumulation) (KG1a [17]; vehicle control G2/M = 18.7%): G2/M =23.7%; The lowest dose of polyphenols at which there was a significant inhibition of cell proliferation compared to the vehicle control (U937 [18]): 50 µM; EC50 (JURKAT [19]): 250 µM; The lowest dose of polyphenols at which there was a significant induction of apoptosis compared to the vehicle control (JURKAT [19]): 50 µM; Percentage of cells in G2/M phase of cell cycle (significant accumulation) (K562 [20]; vehicle control G2/M = 13.6%): G2/M =24.5%; EC50 (THP-1 [21]): > 500 µM; EC50 (HL60 [22]): 50 µM; Percentage of cells in G0/G1 phase of cell cycle (significant accumulation) (U937 [23]): G0/G1 =62%
